{"source": "ChEMBL document CHEMBL2203170", "about": "“Synthesis, DNA-PK inhibition, anti-platelet activity studies of 2-(N-substituted-3-aminopyridine)-substituted-1,3-benzoxazines and DNA-PK and PI3K inhibition, homology modelling studies of 2-morpholino-(7,8-di and 8-substituted)-1,3-benzoxazines” (Eur J Med Chem, 2012)", "key": {"[1]": {"biological_target": "DNA-dependent protein kinase catalytic subunit (Homo sapiens, UniProt P78527)", "assay": "Inhibition of DNA-PK using EPPLSQEAFADLWKK as substrate after 5 mins by ADP-Glo kinase assay"}, "[2]": {"assay": "Antiplatelet activity against human platelet assessed as inhibition of collagen-induced platelet aggregation incubated for 2 mins before collagen induction by two-channel platelet aggregometer", "format": "functional, cell-based", "how_it_was_run": "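Venous blood from healthy, drug-free volunteers collected into trisodium citrate 22.0 g/L. Aggregation was measured optically in a two-channel aggregometer, following an earlier protocol.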"}, "[3]": {"biological_target": "T1, Phosphatidylinositol 4,5-bisphosphate 3-kinase catalytic subunit delta isoform (Homo sapiens, UniProt O00329)", "T1 sequence (O00329 whole entry)": "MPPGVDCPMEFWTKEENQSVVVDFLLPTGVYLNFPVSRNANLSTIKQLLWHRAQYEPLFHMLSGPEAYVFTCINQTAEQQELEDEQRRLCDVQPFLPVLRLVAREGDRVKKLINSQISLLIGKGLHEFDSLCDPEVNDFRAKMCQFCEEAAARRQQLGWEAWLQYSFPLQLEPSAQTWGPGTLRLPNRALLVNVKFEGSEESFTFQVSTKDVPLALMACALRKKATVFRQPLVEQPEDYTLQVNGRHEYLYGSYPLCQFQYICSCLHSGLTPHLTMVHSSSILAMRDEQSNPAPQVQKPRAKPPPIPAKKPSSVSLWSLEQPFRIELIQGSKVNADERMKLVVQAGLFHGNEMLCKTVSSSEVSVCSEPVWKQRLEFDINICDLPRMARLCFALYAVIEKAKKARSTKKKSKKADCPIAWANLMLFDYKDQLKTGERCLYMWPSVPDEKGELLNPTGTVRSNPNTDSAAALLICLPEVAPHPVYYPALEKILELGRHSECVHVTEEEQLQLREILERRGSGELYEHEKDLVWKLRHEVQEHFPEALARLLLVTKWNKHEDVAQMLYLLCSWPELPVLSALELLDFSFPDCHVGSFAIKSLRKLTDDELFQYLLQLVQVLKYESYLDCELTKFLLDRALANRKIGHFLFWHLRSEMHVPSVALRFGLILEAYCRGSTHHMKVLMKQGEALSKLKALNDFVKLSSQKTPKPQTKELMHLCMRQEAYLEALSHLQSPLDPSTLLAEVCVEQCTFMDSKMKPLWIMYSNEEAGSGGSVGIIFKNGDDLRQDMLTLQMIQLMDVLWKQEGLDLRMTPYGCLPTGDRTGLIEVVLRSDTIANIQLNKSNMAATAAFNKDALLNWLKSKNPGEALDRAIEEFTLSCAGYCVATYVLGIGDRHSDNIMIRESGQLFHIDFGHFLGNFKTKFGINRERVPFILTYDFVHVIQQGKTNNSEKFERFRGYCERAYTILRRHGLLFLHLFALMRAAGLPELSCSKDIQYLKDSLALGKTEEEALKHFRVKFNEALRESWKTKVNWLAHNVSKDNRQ", "assay": "Inhibition of PI3Kdelta by HTRF assay in presence of ATP"}, "[4]": {"biological_target": "Phosphatidylinositol 4,5-bisphosphate 3-kinase catalytic subunit beta isoform (Homo sapiens, UniProt P42338)", "sequence (P42338 whole entry, canonical isoform)": "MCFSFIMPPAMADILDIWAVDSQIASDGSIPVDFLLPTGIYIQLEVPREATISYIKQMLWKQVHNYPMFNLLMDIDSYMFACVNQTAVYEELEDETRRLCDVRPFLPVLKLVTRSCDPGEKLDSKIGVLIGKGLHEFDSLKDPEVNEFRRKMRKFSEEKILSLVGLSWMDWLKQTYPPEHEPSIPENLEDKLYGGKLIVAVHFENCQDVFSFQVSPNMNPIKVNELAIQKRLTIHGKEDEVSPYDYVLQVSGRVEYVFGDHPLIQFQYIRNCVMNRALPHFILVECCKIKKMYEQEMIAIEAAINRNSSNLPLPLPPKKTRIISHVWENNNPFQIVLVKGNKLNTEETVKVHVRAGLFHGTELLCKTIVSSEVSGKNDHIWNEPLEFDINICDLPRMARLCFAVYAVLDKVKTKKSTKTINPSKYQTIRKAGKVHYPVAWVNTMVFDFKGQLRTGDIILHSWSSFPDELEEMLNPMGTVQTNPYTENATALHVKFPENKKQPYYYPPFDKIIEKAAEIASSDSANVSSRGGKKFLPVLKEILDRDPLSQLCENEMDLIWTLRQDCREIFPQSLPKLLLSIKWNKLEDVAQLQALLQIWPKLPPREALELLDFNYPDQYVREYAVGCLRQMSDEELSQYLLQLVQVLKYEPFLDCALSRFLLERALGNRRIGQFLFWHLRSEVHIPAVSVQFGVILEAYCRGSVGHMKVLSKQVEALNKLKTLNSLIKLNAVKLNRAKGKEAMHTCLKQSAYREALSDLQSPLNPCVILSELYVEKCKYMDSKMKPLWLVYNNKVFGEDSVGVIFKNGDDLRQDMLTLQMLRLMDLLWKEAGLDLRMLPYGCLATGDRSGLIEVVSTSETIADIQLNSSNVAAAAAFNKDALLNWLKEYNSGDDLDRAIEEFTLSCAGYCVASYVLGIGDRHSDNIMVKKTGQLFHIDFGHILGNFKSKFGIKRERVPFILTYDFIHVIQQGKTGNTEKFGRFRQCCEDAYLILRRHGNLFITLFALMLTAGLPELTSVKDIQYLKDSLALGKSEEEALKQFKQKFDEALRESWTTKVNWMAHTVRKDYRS", "assay": "Inhibition of PI3Kbeta by HTRF assay in presence of ATP"}, "[5]": {"biological_target": "Phosphatidylinositol 4,5-bisphosphate 3-kinase catalytic subunit alpha isoform (Homo sapiens, UniProt P42336)", "sequence (P42336 whole entry, canonical isoform)": "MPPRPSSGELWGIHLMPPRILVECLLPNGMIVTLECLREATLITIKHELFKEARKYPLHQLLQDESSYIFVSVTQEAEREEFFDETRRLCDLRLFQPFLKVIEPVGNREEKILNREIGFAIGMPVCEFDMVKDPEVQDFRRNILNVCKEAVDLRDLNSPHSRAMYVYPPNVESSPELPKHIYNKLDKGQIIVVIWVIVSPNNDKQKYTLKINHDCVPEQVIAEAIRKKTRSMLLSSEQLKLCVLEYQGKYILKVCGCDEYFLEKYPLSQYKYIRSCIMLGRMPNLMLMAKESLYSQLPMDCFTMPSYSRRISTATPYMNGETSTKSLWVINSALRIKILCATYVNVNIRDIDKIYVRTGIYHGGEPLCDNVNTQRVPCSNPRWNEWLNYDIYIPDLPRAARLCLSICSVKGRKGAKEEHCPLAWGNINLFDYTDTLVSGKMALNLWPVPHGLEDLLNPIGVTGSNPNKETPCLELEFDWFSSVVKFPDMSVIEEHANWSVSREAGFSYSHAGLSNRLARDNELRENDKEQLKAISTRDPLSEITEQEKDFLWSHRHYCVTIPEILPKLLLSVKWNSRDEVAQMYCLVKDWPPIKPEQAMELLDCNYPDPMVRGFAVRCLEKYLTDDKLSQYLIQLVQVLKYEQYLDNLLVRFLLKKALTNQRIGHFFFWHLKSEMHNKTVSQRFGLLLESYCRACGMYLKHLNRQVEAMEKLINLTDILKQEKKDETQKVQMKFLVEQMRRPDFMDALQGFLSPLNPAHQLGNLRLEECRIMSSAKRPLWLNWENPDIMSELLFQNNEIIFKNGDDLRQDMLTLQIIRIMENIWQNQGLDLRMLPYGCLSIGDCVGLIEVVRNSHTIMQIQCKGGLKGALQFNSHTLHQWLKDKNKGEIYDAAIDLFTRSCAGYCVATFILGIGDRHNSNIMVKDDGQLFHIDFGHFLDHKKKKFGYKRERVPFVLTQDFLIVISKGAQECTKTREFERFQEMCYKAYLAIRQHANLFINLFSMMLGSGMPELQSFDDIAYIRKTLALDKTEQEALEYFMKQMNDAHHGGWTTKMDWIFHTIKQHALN", "assay": "Inhibition of PI3Kalpha by HTRF assay in presence of ATP"}, "[6]": {"biological_target": "Phosphatidylinositol 4,5-bisphosphate 3-kinase catalytic subunit gamma isoform (Homo sapiens, UniProt P48736)", "sequence (P48736 whole entry, canonical isoform)": "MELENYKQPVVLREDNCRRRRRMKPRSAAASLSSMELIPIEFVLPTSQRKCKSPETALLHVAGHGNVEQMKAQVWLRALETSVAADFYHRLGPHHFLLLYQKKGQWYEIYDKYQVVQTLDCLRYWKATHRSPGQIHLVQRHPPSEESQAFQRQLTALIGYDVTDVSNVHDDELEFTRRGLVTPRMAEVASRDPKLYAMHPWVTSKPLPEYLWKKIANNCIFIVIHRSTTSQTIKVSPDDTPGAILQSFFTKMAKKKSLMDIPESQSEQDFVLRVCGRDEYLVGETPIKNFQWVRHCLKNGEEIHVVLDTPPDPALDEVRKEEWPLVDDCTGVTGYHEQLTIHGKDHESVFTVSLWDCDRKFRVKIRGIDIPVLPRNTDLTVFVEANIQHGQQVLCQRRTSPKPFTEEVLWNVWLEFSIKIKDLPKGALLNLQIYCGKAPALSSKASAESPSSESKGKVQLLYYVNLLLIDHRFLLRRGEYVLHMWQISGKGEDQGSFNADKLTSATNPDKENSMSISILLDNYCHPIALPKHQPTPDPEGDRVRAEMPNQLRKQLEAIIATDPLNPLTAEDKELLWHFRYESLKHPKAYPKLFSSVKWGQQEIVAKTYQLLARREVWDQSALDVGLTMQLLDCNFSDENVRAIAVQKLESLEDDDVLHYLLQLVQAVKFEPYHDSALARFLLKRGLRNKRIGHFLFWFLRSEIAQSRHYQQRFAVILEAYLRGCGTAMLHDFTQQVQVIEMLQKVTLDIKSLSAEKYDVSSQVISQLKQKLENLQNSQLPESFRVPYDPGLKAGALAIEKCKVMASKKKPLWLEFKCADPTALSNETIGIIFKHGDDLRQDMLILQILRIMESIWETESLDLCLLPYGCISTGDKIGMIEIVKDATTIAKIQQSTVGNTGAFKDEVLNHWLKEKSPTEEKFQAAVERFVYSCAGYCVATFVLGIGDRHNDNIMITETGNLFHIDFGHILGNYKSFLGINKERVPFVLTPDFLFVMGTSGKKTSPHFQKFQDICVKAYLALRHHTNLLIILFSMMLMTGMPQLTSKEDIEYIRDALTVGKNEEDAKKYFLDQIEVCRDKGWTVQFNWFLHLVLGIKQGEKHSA", "assay": "Inhibition of PI3Kgamma by HTRF assay in presence of ATP"}}, "data": [{"compound": "O=c1nc(N2CCOCC2)oc2cc(OCc3ccncc3)ccc12", "values": [{"measurement": "IC50", "setting": "[1]", "value": 4200, "unit": "nM"}]}, {"compound": "O=c1nc(Nc2cccnc2)oc2ccccc12", "values": [{"measurement": "IC50", "setting": "[2]", "value": 90, "unit": "µM"}]}, {"compound": "Cc1c(OCCN2CCN(C)CC2)ccc2c(=O)nc(N3CCOCC3)oc12", "values": [{"measurement": "IC50", "setting": "[3]", "value": "≥ 100000", "unit": "nM"}, {"measurement": "IC50", "setting": "[4]", "value": "≥ 100", "unit": "µM"}, {"measurement": "IC50", "setting": "[1]", "value": 500, "unit": "nM"}, {"measurement": "IC50", "setting": "[5]", "value": "≥ 100", "unit": "µM"}, {"measurement": "IC50", "setting": "[6]", "value": "≥ 100000", "unit": "nM"}]}, {"compound": "Cc1c(OCc2ccccn2)ccc2c(=O)nc(N(Cc3ccccn3)c3cccnc3)oc12", "values": [{"measurement": "IC50", "setting": "[2]", "value": 35, "unit": "µM"}]}, {"compound": "O=c1nc(N2CCOCC2)oc2c(OCc3ccccn3)cccc12", "values": [{"measurement": "IC50", "setting": "[1]", "value": 620, "unit": "nM"}]}, {"compound": "Cc1c(OCc2cccnc2)ccc2c(=O)nc(N(Cc3cccnc3)c3cccnc3)oc12", "values": [{"measurement": "IC50", "setting": "[2]", "value": 10, "unit": "µM"}, {"measurement": "IC50", "setting": "[1]", "value": 2500, "unit": "nM"}]}, {"compound": "Cc1c(OCc2ccncc2)ccc2c(=O)nc(N3CCOCC3)oc12", "values": [{"measurement": "IC50", "setting": "[1]", "value": 1200, "unit": "nM"}]}, {"compound": "O=c1nc(N(Cc2ccncc2)c2cccnc2)oc2c(-c3ccccc3)cccc12", "values": [{"measurement": "IC50", "setting": "[2]", "value": 75, "unit": "µM"}]}, {"compound": "Cc1c(OCc2cccnc2)ccc2c(=O)n(Cc3cccnc3)c(=O)oc12", "values": [{"measurement": "IC50", "setting": "[2]", "value": 75, "unit": "µM"}, {"measurement": "IC50", "setting": "[1]", "value": 10000, "unit": "nM"}]}, {"compound": "Cc1cccc2c(=O)nc(N(Cc3cccnc3)c3cccnc3)oc12", "values": [{"measurement": "IC50", "setting": "[2]", "value": 100, "unit": "µM"}]}, {"compound": "Cc1c(OCc2ccccn2)ccc2c(=O)n(Cc3ccccn3)c(=O)oc12", "values": [{"measurement": "IC50", "setting": "[2]", "value": 85, "unit": "µM"}]}, {"compound": "O=c1nc(N2CCOCC2)oc2cc(OCc3cccnc3)ccc12", "values": [{"measurement": "IC50", "setting": "[1]", "value": 2500, "unit": "nM"}]}, {"compound": "Cc1cccc2c(=O)nc(N(Cc3ccccn3)c3cccnc3)oc12", "values": [{"measurement": "IC50", "setting": "[1]", "value": 25200, "unit": "nM"}]}, {"compound": "O=c1nc(N(Cc2cccnc2)c2cccnc2)oc2c(-c3ccccc3)cccc12", "values": [{"measurement": "IC50", "setting": "[2]", "value": 65, "unit": "µM"}]}, {"compound": "CN1CCN(CCOc2cccc3c(=O)nc(N4CCOCC4)oc23)CC1", "values": [{"measurement": "IC50", "setting": "[1]", "value": 1700, "unit": "nM"}]}, {"compound": "Cc1c(OCc2ccccc2)ccc2c(=O)n(Cc3ccccc3)c(=O)oc12", "values": [{"measurement": "IC50", "setting": "[2]", "value": 85, "unit": "µM"}]}, {"compound": "O=c1nc(N(Cc2ccccn2)c2cccnc2)oc2cc(OCc3ccccn3)ccc12", "values": [{"measurement": "IC50", "setting": "[1]", "value": 5700, "unit": "nM"}]}, {"compound": "Cc1c(OCc2cccnc2)ccc2c(=O)nc(N3CCOCC3)oc12", "values": [{"measurement": "IC50", "setting": "[3]", "value": 2020, "unit": "nM"}, {"measurement": "IC50", "setting": "[4]", "value": 0.14, "unit": "µM"}, {"measurement": "IC50", "setting": "[1]", "value": 280, "unit": "nM"}, {"measurement": "IC50", "setting": "[5]", "value": 0.13, "unit": "µM"}, {"measurement": "IC50", "setting": "[6]", "value": 720, "unit": "nM"}]}, {"compound": "O=c1nc(N(Cc2cccnc2)c2cccnc2)oc2c(OCc3cccnc3)cccc12", "values": [{"measurement": "IC50", "setting": "[1]", "value": 13500, "unit": "nM"}]}, {"compound": "Cc1c(OCc2ccccn2)ccc2c(=O)nc(N3CCOCC3)oc12", "values": [{"measurement": "IC50", "setting": "[1]", "value": 1300, "unit": "nM"}]}, {"compound": "O=c1nc(Nc2cccnc2)oc2c(-c3ccccc3)cccc12", "values": [{"measurement": "IC50", "setting": "[2]", "value": 76, "unit": "µM"}]}, {"compound": "O=c1nc(N(Cc2cccnc2)c2cccnc2)oc2cc(OCc3cccnc3)ccc12", "values": [{"measurement": "IC50", "setting": "[1]", "value": 14800, "unit": "nM"}]}, {"compound": "CN1CCN(CCOc2ccc3c(=O)nc(N4CCOCC4)oc3c2)CC1", "values": [{"measurement": "IC50", "setting": "[1]", "value": 6800, "unit": "nM"}]}, {"compound": "O=c1nc(N(Cc2ccccn2)c2cccnc2)oc2c(OCc3ccccn3)cccc12", "values": [{"measurement": "IC50", "setting": "[1]", "value": 7800, "unit": "nM"}]}, {"compound": "O=c1nc(N2CCOCC2)oc2c(OCc3cccnc3)cccc12", "values": [{"measurement": "IC50", "setting": "[1]", "value": 360, "unit": "nM"}]}, {"compound": "O=c1nc(N2CCOCC2)oc2cc(OCc3ccccn3)ccc12", "values": [{"measurement": "IC50", "setting": "[1]", "value": 2700, "unit": "nM"}]}, {"compound": "O=c1nc(N2CCOCC2)oc2c(OCc3ccncc3)cccc12", "values": [{"measurement": "IC50", "setting": "[1]", "value": 1600, "unit": "nM"}]}, {"compound": "O=c1nc(N2CCOCC2)oc2c(-c3ccccc3)cccc12", "values": [{"measurement": "IC50", "setting": "[3]", "value": 950, "unit": "nM"}, {"measurement": "IC50", "setting": "[4]", "value": 3.36, "unit": "µM"}, {"measurement": "IC50", "setting": "[1]", "value": 300, "unit": "nM"}, {"measurement": "IC50", "setting": "[5]", "value": 4.07, "unit": "µM"}, {"measurement": "IC50", "setting": "[6]", "value": 1500, "unit": "nM"}]}, {"compound": "O=c1nc(N(Cc2ccncc2)c2cccnc2)oc2cc(OCc3ccncc3)ccc12", "values": [{"measurement": "IC50", "setting": "[2]", "value": 55, "unit": "µM"}]}]}
